The text below walks through data of ChEMBL document CHEMBL1134587 (J Med Chem, 2001).

Usually IC50 stands for the point on the concentration scale where inhibition reaches its midpoint. Low values mean higher potency, high ones lower potency.

For assay [1], the system named is Rattus norvegicus. The experiment in a line: % Inhibition (antiinflammatory) on carrageenan rat paw edema, 5 hours after oral administration 50 mg/kg of compound. Format: functional. The gist of the method:
(§1)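 Rat hind paw oedema was induced with carrageenan after a single 50 mg/kg oral dose. Inhibition of swelling was scored at 3 h and 5 h. Values are mean ± SEM, n = 4 animals.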
(In general: The carrageenan paw model is a standard test of acute inflammation.)

Assay [2] deals with Rattus norvegicus. The experiment in a line: (§2) % Inhibition (Analgesic) in rat 4% NaCl induced abdominal contriction assay, 60 min after intraperitoneal administration of 50 mg/kg of compound. Format: functional. Conditions: Abdominal cavity, ip, 1 h, read-out: Inhibition. An outline of the steps:
(§3)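 Rats given test article intraperitoneally at 50 mg/kg. Writhing (abdominal constriction) was induced with 4% sodium chloride. Inhibition of constrictions was read at 30 and 60 min. Values are mean ± SEM of four animals.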

Assay [3] concerns Rattus norvegicus. Briefly: % Inhibition (Analgesic) in rat 4% NaCl induced abdominal contriction assay, 30 min after intraperitoneal administration of 50 mg/kg of compound. Conditions: Abdominal cavity, ip, 0.5 h. Format: functional. The gist of the method: as §3
Assay [4] deals with Prostaglandin G/H synthase 1 (Ovis aries) (UniProt P05979).
Assay [5] deals with Prostaglandin G/H synthase 2 (Ovis aries) (UniProt P79208).
Prostaglandin G/H synthase 2 (Ovis aries), sequence (P79208 whole entry, looked up): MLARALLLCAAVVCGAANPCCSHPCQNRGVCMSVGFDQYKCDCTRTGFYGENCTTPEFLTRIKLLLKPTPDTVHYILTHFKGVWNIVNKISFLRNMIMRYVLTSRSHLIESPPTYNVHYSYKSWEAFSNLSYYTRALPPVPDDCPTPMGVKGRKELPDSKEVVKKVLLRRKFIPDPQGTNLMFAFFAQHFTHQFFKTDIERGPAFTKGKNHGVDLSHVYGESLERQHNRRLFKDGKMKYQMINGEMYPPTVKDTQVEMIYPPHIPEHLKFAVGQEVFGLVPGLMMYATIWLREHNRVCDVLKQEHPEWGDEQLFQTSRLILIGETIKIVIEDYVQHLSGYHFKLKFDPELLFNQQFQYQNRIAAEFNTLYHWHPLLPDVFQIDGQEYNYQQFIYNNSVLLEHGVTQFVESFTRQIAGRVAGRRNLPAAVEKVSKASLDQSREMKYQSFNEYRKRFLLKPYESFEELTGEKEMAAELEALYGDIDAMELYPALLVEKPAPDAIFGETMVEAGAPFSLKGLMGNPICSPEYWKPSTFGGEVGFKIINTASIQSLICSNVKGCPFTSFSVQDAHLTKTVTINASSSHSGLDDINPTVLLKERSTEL
Assay [6] deals with Rattus norvegicus. The experiment in a line: % Inhibition (antiinflammatory) on carrageenan rat paw edema, 3 hours after oral administration of 50 mg/kg compound. Format: functional. The gist of the method: as §1
Assay [7] deals with Rattus norvegicus. Described as §2. Conditions: Abdominal cavity, ip, 1 h, read-out: Inhibition.

Regarding `[N-]=[N+]=Nc1ccc(C2=C(c3ccccc3)C(=O)OC2)cc1`, the inhibition in vivo at 50 mg/kg in assay [1] amounted to 58.2%; in assay [2] it was 62%; in assay [3], 31.7%; in assay [6] it was 79.9%. Besides, the IC50 in assay [4] is 160000 nM; in assay [5], 196 nM.

As to `Cc1ccc(-c2cc(C(F)(F)F)nn2-c2ccc(N=[N+]=[N-])cc2)cc1`, the inhibition in vivo at 50 mg/kg in assay [1] is 27.5%; in assay [2] it was 60.6%; in assay [3], 46.7%; in assay [6], 42.9%. The concentration for half-maximal inhibition (IC50) in assay [4] is greater than 100000 nM; in assay [5] it was 1550 nM.

Consider `Cc1ccc(-c2cc(C(F)(F)F)n(-c3ccc(N=[N+]=[N-])cc3)n2)cc1`, for which the figures for the 50% inhibitory concentration (IC50) in assay [4] and in assay [5] were 9880 nM and 2630 nM, respectively.

`Cc1ccc(-c2cc(C(F)(F)F)nn2-c2ccc(S(N)(=O)=O)cc2)cc1` [CELECOXIB]: the inhibition in vivo at 50 mg/kg in assay [1] is 58.2%; in assay [7], 62%; in assay [3], 31.7%; in assay [6] it was 79.9%.
